Screens (PubChem)
NR2E3 ag-1: inhibitors of NR2E3-RetCOR corepressor binding, primary screen, NR2E3 agonist project, biochemical, TR-FRET, GST-NR2E3, biotin-RetCOR. Photoreceptor-specific nuclear receptor (Homo sapiens), Q9Y5X4. 1536-well. inhibition of corepressor binding, % at 4.78 µM. 0.12% of 320,000 active;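 active = percent inhibition above the cutoff of mean plus 3 SD of all tested compounds, set per screening campaign, cut at about 20% in these data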
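Material: NR2E3–RetCOR corepressor complex | Quantity: 1.35 nM GST-tagged NR2E3 final | Schedule: 5 h at 4 °C | Replication: Singlicate compound wells | Reagent: RetCOR corepressor, biotinylated, 7 nM | Controls: Biotin wells as high control, 0.6% DMSO wells as low control | Signal: TR-FRET, Eu(K)-anti-GST donor, streptavidin-D2 acceptor, ex 340, em 617/671 nm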
SMARCA2 activ: SMARCA2 (BRM) function activators, primary screen, cell-based, luminescence, high throughput | MG213 cells, MMTV-luciferase reporter, dexamethasone, overnight | activation, % at 9.1 µM | 1% of 370,000 active; in the data active = activation above about 7.8%
NR2E3 ag-2: NR2E3 agonists in two-hybrid cells, primary screen, cell-based, luminescence, CHO-S, Gal4-NCOR/VP16-NR2E3; Photoreceptor-specific nuclear receptor (Homo sapiens), Q9Y5X4; luciferase; inhibition of corepressor binding, % at 3.98 µM; 0.35% of 360,000 active;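 active = inhibition above the mean of all tested compounds plus 3 SD, cut at about 70% in these data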;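 note: higher means lower luciferase signal from less NR2E3 corepressor binding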
COUP-TFII inh: NR2F2 transcriptional activity inhibitors, primary screen, cell-based, luciferase reporter, HEK293T, luminescence; inhibition, % at 8.6 µM; HEK293T NGFI-A luciferase reporter; 0.7% of 370,000 active; AID 686940, 2013;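 active = inhibition above a per-plate cutoff, mean inhibition of test wells between control levels plus 3 SD, cut at about 38% in these data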;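 note: cells cotransfected with COUP-TFII expression vector driving the NGFI-A reporter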
Target sequence (P24468 whole entry, looked up): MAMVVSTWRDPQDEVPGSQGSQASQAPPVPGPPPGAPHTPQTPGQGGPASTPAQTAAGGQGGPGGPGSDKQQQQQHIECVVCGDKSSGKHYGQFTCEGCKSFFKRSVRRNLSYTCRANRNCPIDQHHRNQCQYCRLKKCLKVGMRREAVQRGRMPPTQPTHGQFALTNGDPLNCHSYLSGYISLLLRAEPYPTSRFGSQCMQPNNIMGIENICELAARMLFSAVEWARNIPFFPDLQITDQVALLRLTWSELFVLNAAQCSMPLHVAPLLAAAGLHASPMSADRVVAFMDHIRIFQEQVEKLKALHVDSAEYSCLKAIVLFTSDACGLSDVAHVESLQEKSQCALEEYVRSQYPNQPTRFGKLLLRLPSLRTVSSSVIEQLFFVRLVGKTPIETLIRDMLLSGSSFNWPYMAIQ
GalR3 antag: GalR3 antagonists in HEK293 cells, primary screen, cell-based, fluorescence readout | AID 651719, 2012 | HEK293 GalR3-CNG cAMP membrane potential fluorescence; galR3 body fused to GalR1 C-terminus | Galanin receptor type 3 (Homo sapiens), O60755 | 0.44% of 360,000 active | inhibition, % at 3 µM;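 active = inhibition above the screen-wide average plus 3 SD, cut at about 13% in these data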;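 note: forskolin and galanin both at EC90 stimulate the cells; cAMP rise reported by CNG channel membrane potential dye signal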
GalR3 antag conf: GalR3 antagonist hit confirmation, cell-based, fluorescence, triplicate; shares compounds with GalR3 antag; HEK293 GalR3 CNG cAMP biosensor, membrane potential fluorescence; galR3 fused to GalR1 carboxy tail; challenged with forskolin and galanin at EC90; inhibition, % at 3 µM; 59% of 1,600 active;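 active = inhibition above the primary screen's cutoff, the mean inhibition of all screened compounds plus 3 SD, cut at about 13% in these data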
CNG parental: nonspecific cAMP agonists in parental HEK-CNG cells, counter-screen for GalR3 antagonist project, cell-based, fluorescence, high throughput; shares compounds with GalR3 antag; activation, % at 3 µM; 10% of 1,600 active; HEK293-CNG parental cells, cAMP membrane potential fluorescence; normalised: DMSO wells 0%, forskolin wells 100%; in the data active = activation above about 1.3%
Hits are given with their value; . = inactive; / = no result shown. Only some compounds are listed: those with a hit (about 2.2% of all), similar ones and a draw of the others.

SMILES	NR2E3 ag-1	SMARCA2 activ	NR2E3 ag-2	COUP-TFII inh	GalR3 antag	GalR3 antag conf	CNG parental
C[C@H](O)[C@@H]1CN2CCc3c([nH]c4c(-c5ccc6c(c5)OCO6)cccc34)[C@@H]2C[C@@H]1N(C)C(=O)Nc1ccccc1	/	.	/	.	/	/	/
Cc1cc(C)c(C#N)c(SCc2[nH]nc3c2C(c2ccc(F)cc2)C(C#N)=C(N)O3)n1 (centres undefined)	.	.	.	.	18	39	4.4
O=C(Nc1ccc(Br)cc1F)c1ccncc1	.	.	.	.	22	15	.
CCOC(=O)N1CCN(C(=O)CSCc2ccc(Cl)cc2)CC1	.	.	.	.	.	/	/
Cc1ccc(S(=O)(=O)Oc2ccccc2/C=N/Nc2ccc(C(=O)O)cc2)cc1	.	.	.	.	18	.	.
COc1ccc(Cl)cc1CN1CCOCC1	.	.	.	.	13	.	.
Cc1cc(NS(=O)(=O)c2ccc(NC(=O)CSc3nnc(-c4ccccn4)n3-c3ccccc3)cc2)nc(C)n1	/	.	/	.	/	/	/
CCOc1ccc(/C=N/Nc2ccccn2)cc1OC	.	.	.	.	.	/	/
CC1CCCc2sc3nc(N4CCN(CCO)CC4)n4ncnc4c3c21 (centres undefined)	.	.	.	.	22	43	1.9
O=C(CN1CCN(Cc2ccccc2F)C1=O)NC1CCCC1	.	.	.	.	13	.	.
Cc1sc(NC(=O)c2ccco2)c(C(c2cccnc2)N2CCN(CCO)CC2)c1C (centres undefined)	.	.	.	.	.	/	/
COc1ccc(C(=O)NCC(=O)N2CCNC(=O)C2)cc1OC	.	.	.	.	.	/	/
COc1ccccc1NC(=O)CCCc1nc(-c2ccc(OC)c(OC)c2)no1	.	.	.	.	23	16	.
COC(=O)c1cn(-c2ccc3c(c2)[C@]2(CC(=O)N(C)C2c2ccccc2)C(=O)N3CC(C)C)nn1 (some centres undefined)	/	.	/	.	/	/	/
COC(=O)[C@]12C[C@H](CC(=O)NCCc3ccccc3OC)C(=O)N(Cc3ccco3)C1=C[C@H](C(C)(C)C)O[C@@H]2C	/	.	/	.	/	/	/
O=C(Nc1cccc(Cl)c1)OCCN1CCCC12CCC(c1ccccc1)CC2 (centres undefined)	/	/	/	.	/	/	/
COc1ccc(-c2cn(-c3ccc(C)c(C)c3)c(=S)[nH]2)cc1OC	.	.	.	.	.	/	/
O=C(Cc1ccccc1)Nc1ccc2c(c1)CCC2	.	.	.	.	.	/	/
CN1C(=O)C(C)(C)c2cc(S(=O)(=O)N3CCCC(C(=O)Nc4ccc(Cl)cc4)C3)ccc21 (centres undefined)	.	.	.	.	18	25	.
CC(=O)c1cc(-c2csc(C=O)c2)c(=O)n2c1CCC2	/	.	/	.	/	/	/
CC(C)[C@H](N)C(=O)N1CCC[C@@H]1C(=O)N1CCC2CCN(S(=O)(=O)c3ccccc3)CC21 (some centres undefined)	/	.	/	.	/	/	/
CCn1c(SCc2c(F)cccc2F)nc2sc3c(c2c1=O)CCCC3	/	.	/	.	/	/	/
COC(=O)[C@]12C[C@H](CC(=O)N3CCOCC3)C(=O)N(Cc3ccco3)C1=C[C@H](COCc1ccccc1)O[C@@H]2C	/	.	/	.	/	/	/
COCCCn1c(-c2ccccc2Cl)n[nH]c1=S	.	.	.	.	/	.	.
OC(c1ccccc1)(c1ccccc1)C1CCN(CCCOc2ccccn2)CC1	/	.	/	.	.	/	/
SMILES	NR2E3 ag-1	SMARCA2 activ	NR2E3 ag-2	COUP-TFII inh	GalR3 antag	GalR3 antag conf	CNG parental
Oc1ccc(C(c2nnnn2CCc2ccccc2)N2CCN(c3nc4ccccc4s3)CC2)cc1 (centres undefined)	.	.	.	.	23	.	.
CCOc1ncccc1C(=O)OCC(=O)c1ccccc1Br	.	.	.	.	16	.	.
CCn1c(SCC(=O)NN=Cc2c(C)nn(-c3ccccc3)c2C)nnc1-c1ccc(OC)c(OC)c1	/	.	/	.	/	/	/
Cc1nnc(SCC(=O)Nc2cccc(S(=O)(=O)N(C)c3ccccc3)c2)s1	.	.	.	.	13	.	.
Cc1ccc(CNC(=O)c2ccc(N3CCC4(CC3)CC(c3cccc(Br)c3)=NO4)c(NC(=O)c3ccccc3)c2)cc1	.	.	.	.	14	23	.
C[N+]1(C)[C@H]2CC[C@H]1CC(OC(=O)C(O)c1ccccc1)C2 (some centres undefined)	/	.	/	.	/	/	/
COc1ccc(CCNC(=O)c2cccnc2SC)cc1	.	.	.	.	13	27	.
NC(=O)C1CCN(C(=O)c2ccc3nc(N4CCCCC4)sc3c2)CC1	.	.	.	.	16	.	.
COc1ccccc1CNC(=O)COC(=O)c1cccnc1SCC(=O)NCc1ccccc1OC	.	.	.	.	.	/	/
CCOC(=O)[C@]12CCCCC/C=C\1N(CCc1ccc(Cl)cc1)C(=O)[C@H]2CC(=O)N1CCCCC1	/	.	/	.	/	/	/
NC(=O)CSc1nc2sc3c(c2c2ncnn12)CCCC3	.	.	.	.	.	/	/
COc1ccc(-c2c3c(=O)n(C)c(=O)n(C)c3cn2-c2cc(OC)ccc2OC)cc1	.	.	.	.	18	20	.
CCOC(=O)c1sc(NC(=O)CCN2CC(C)OC(C)C2)c(C(=O)OCC)c1C (centres undefined)	.	/	/	/	/	/	/
O=C(CCC1CCCN(c2ncccn2)C1)NCc1ccc(F)c(F)c1 (centres undefined)	.	.	.	.	38	.	.
CCn1ncc(C2=NOC(C(=O)NCc3ccccc3)C2)c1C (centres undefined)	.	.	.	.	16	25	.
CCNC(=O)NC(=O)C(C)Oc1ccc(C(=O)OC)cc1 (centres undefined)	.	.	.	.	20	.	.
CC(C)=CCOc1ccc([C@@H]2COc3c(ccc4c3C=CC(C)(C)O4)C2)c(O)c1	.	.	.	.	19	18	22
